Entries after “also recorded” stand apart in the source; their conditions may differ. Read-outs that look alike come from different tables or passages of the source.
How the values were obtained:
SK-OV-3 (ovarian) = test: SRB cytotoxicity assay, SK-OV-3; assay type: cell-based, human; settings: SK-OV-3, 48 h, read-out: GI50 (μM) SRB assay SK-OV-3
Method in brief: (§1)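 Serial dilutions of the test compound were added to the cells for 48 h. Cells were then fixed with trichloroacetic acid, washed, dried and stained with sulforhodamine B. The dye was solubilised and read at 540 nm, normalised to 630 nm.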

DU-145 (prostate) = test: SRB cytotoxicity assay, DU-145; assay type: cell-based, human; settings: DU-145, 48 h, read-out: GI50 (μM) SRB assay DU-145
Method in brief: as §1

NCI-H460 (lung) = test: SRB cytotoxicity assay, NCI-H460; assay type: cell-based, human; settings: NCI-H460, 48 h, read-out: GI50 (μM) SRB assay NCI-H460
Method in brief: as §1

tubulin = test: Inhibition of [3H]colchicine binding to tubulin; settings: 1.0 μM tubulin, 5.0 μM [3H]colchicine
[1] = tested on: human cancer cell lines [SK-OV-3 (ovarian), NCI-H460 (lung), and DU-145 (prostate)]; test: SRB cytotoxicity assay, panel of three human cancer cell lines; assay type: cell-based; settings: read-out: GI50 against two of the three cell lines
Method in brief: as §1

[2] = target: purified bovine brain tubulin (Bos taurus, UniProt P81947+Q6B856); settings: read-out: Inhibition of tubulin polymerization IC50 (μM) ± SD; cited from earlier work
[3] = tested on: MDA-MB-231-luc orthotopic human tumor xenografts; test: In vivo dynamic bioluminescence imaging; set-up: species or system SCID mice
Method in brief: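 Female SCID mice carried orthotopic mammary fat pad tumors grown from […] MDA-MB-231-Luc cells (stable lentiviral firefly luciferase) in 30% Matrigel, used at about 5 mm diameter. Under 2% isoflurane in O2, mice received D-luciferin 120 mg/kg in saline SC at the fore-back neck, and BLI images were taken over 35 min. The test compound (20, 30 or 40 mg/kg), saline, or CA4P 120 mg/kg was given IP immediately after baseline. BLI was repeated with fresh luciferin at 4 and 24 h, and light intensity-time curves were analysed.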

[4] = tested on: breast tumor bearing SCID mice; test: Acute toxicity in breast tumor bearing SCID mice; assay type: in vivo; settings: IP administration of saline solutions, doses up to 40 mg/kg

Chain of purified bovine brain tubulin (P81947 whole entry): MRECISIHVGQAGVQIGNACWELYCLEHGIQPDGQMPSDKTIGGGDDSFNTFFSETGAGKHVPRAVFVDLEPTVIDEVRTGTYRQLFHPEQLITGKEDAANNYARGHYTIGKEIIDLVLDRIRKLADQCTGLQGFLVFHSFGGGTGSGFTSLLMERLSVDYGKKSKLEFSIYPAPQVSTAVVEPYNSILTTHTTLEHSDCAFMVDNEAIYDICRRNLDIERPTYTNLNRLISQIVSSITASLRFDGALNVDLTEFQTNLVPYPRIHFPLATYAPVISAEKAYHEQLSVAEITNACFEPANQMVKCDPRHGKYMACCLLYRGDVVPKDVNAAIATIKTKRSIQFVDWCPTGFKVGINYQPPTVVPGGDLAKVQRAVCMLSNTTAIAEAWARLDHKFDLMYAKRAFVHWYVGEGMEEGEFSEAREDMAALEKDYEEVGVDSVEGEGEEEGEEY
Chain of purified bovine brain tubulin (Q6B856 whole entry): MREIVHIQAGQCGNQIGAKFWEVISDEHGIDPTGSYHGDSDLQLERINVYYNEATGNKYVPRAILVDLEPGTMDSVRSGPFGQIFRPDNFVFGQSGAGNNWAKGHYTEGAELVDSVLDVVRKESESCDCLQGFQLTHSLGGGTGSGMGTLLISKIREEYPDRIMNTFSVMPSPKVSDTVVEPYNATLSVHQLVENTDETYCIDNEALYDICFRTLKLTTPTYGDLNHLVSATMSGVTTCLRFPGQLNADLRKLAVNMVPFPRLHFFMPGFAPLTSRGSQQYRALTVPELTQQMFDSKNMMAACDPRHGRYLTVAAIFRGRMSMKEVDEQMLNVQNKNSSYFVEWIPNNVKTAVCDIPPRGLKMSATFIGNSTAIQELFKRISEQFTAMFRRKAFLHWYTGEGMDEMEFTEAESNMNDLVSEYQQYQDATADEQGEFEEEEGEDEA

| Structure (SMILES) | GI50 (SK-OV-3 (ovarian); Homo sapiens) [µM] | GI50 (DU-145 (prostate); Homo sapiens) [µM] | GI50 (NCI-H460 (lung); Homo sapiens) [µM] | % Inhibition of colchicine binding ± SD (tubulin; 5 μM inhibitor) | further results |
| --- | --- | --- | --- | --- | --- |
| COc1ccc2c(c1OC)CCCC=C2c1ccccc1 [Compound 28, 3,4-Dimethoxy-9-phenyl-6,7-dihydro-5H-benzo[7]annulene] | 32.7 | 89.3 | 37.5 |  |  |
| COc1ccc2c(c1OP(=O)(O)O)CCCC=C2c1cc(C(F)(F)F)cc(C(F)(F)F)c1 [Compound 74, 9-(3′,5′-Bis(trifluoromethyl)phenyl)-3-methoxy-6,7-dihydro-5H-benzo[7]annulen-4-yl disodium phosphate] |  |  |  |  | GI50 (SK-OV-3 (ovarian); average of n ≥ 3): 17.2 µM; GI50 (DU-145 (prostate); average of n ≥ 3): 17.5 µM; GI50 (NCI-H460 (lung); average of n ≥ 3): 16.3 µM |
| COc1ccc2c(c1)CCCC=C2c1cc(OC)c(OC)c(OC)c1 [Compound 29, 3-Methoxy-9-(3′,4′,5′-trimethoxyphenyl)-6,7-dihydro-5H-benzo[7]annulene] | 0.0516 | 0.0619 | 0.0527 | 72 ± 0.8% | % Inhibition of colchicine binding ± SD (tubulin; 1 μM inhibitor): 37 ± 5% |
| COc1ccc2c(c1O)CCCCC2c1cc(OC)c(OC)c(OC)c1 (centres unmarked) [Compound 72, 2-Methoxy-5-(3′,4′,5′-trimethoxyphenyl)-6,7,8,9-tetrahydro-5H-benzo[7]annulen-1-ol] | 0.408 | 0.57 | 0.141 | 67 ± 0.6% | % Inhibition of colchicine binding ± SD (tubulin; 1 μM inhibitor): 21 ± 0.9% |
| COc1ccc2c(c1OC)CCCC=C2c1cc(C(F)(F)F)cc(C(F)(F)F)c1 [Compound 34, 9-(3′,5′-Bis(trifluoromethyl)phenyl)-3,4-dimethoxy-6,7-dihydro-5H-benzo[7]annulene] | 31.1 | 52.1 | 25.5 |  |  |
| COc1ccc2c(c1O)CCCC=C2c1ccc(OC)c(OC)c1OC [Compound 71, 3-Methoxy-9-(2′,3, ′4′-trimethoxyphenyl)-6,7-dihydro-5H-benzo[7]annulen-4-ol] |  |  |  |  | GI50 (SK-OV-3 (ovarian); average of n ≥ 3): 3.53 µM; GI50 (DU-145 (prostate); average of n ≥ 3): 7.54 µM; GI50 (NCI-H460 (lung); average of n ≥ 3): 4.24 µM |
| COc1ccc(C2=CCCCc3c2ccc(OC)c3OC)cc1 [Compound 36, 3,4-Dimethoxy-9-(4′-methoxyphenyl)-6,7-dihydro-5H-benzo[7]annulene] | 20.5 | 48.3 | 33.4 |  |  |
| COc1ccc2c(c1OC)CCCC=C2c1ccc(OC)c(OC)c1OC [Compound 61, 3,4-Dimethoxy-9-(2′,3′,4′-trimethoxyphenyl)-6,7-dihydro-5H-benzo[7]annulene] | 6.96 | 26.2 | 10.5 |  |  |
| CCc1c(OC)ccc2c1CCCC=C2c1cc(OC)c(OC)c(OC)c1 [Compound 31, 4-Ethyl-3-methoxy-9-(3′,4′,5′-trimethoxyphenyl)-6,7-dihydro-5H-benzo[7]annulene] | 0.568 | 1.51 | 0.763 |  | GI50 [1]: < 1 µM |
| COc1ccc2c(c1C)CCCC=C2c1cc(OC)c(OC)c(OC)c1 [Compound 30, 3-Methoxy-4-methyl-9-(3′,4′,5′-trimethoxyphenyl)-6,7-dihydro-5H-benzo[7]annulene] | 0.33 | 0.644 | 0.422 | 65 ± 0.6 (5 μM) % |  |
| COc1ccc(/C=C\c2cc(OC)c(OC)c(OC)c2)cc1OP(=O)(O)O [CA4P, combretastatin A-4P, reference compound] |  |  |  |  | IC50 [2]: > 40 µM; GI50 (SK-OV-3 (ovarian); average of n ≥ 3): 0.00119 µM; reduction of BLI signal / light emission ([3]; CA4P 120 mg/kg IP in saline, 4 h): greater than 90%; reduction of BLI signal (remained depressed) ([3]; CA4P 120 mg/kg IP in saline, after 24 h): > 75%; GI50 (DU-145 (prostate); average of n ≥ 3): 0.00323 µM; GI50 (NCI-H460 (lung); average of n ≥ 3): 0.00194 µM |
| COc1ccc(C2=CCCCc3cc(OC)ccc32)cc1 [Compound 37, 3-Methoxy-9-(4′-methoxyphenyl)-6,7-dihydro-5H-benzo[7]annulene] | 40.7 | 68.7 | 57.7 |  |  |
| COc1cc(C2=CCCCc3c2ccc(OC)c3OC)cc(OC)c1OC [Compound 35, 3,4-Dimethoxy-9-(3′,4′,5′-trimethoxyphenyl)-6,7-dihydro-5H-benzo[7]annulene] | 0.277 | 0.708 | 0.593 | 30 ± 4% | % Inhibition of colchicine binding ± SD (tubulin; 50 μM inhibitor): 56 ± 4% |
| CCCc1c(OC)ccc2c1CCCC=C2c1cc(OC)c(OC)c(OC)c1 [Compound 32, 3-Methoxy-4-propyl-9-(3′,4′,5′-trimethoxyphenyl)-6,7-dihydro-5H-benzo[7]annulene] | 2.96 | 6.03 | 3.32 |  |  |
| COc1cc(C2=CCCCc3cc(O)ccc32)cc(OC)c1OC [Compound 68, 9-(3′,4′,5′-Trimethoxyphenyl)-6,7-dihydro-5H-benzo[7]annulen-3-ol] | 0.527 | 1.02 | 0.647 | 27 ± 5 (5 μM) % |  |
| COc1ccc(C2=CCCCc3c2ccc(OC)c3O)cc1 [Compound 67, 3-Methoxy-9-(4′-methoxyphenyl)-6,7-dihydro-5H-benzo[7]annulen-4-ol] | 18.4 | 8.59 | 10.6 |  |  |
| COc1cc(C2CCCCc3c2ccc(OC)c3OP(=O)([O-])[O-])cc(OC)c1OC.[Na+].[Na+] (centres unmarked) [Compound 73, 2-Methoxy-5-(3′,4′,5′-trimethoxyphenyl)-6,7,8,9-tetrahydro-5H-benzo[7]annulen-1-yl disodium phosphate] |  |  |  |  | GI50 (SK-OV-3 (ovarian); average of n ≥ 3): 0.357 µM; effect on light emission (dynamic BLI) ([3]; 30 mg/kg, 4 h after administration): modest effect; reduction of the emitted BLI signal ([3]; 40 mg/kg IP in saline, 4 h after administration): about 50%; BLI signal recovery ([3]; 20, 30 or 40 mg/kg IP, within 24 h): generally returned to its original level; also recorded: substantial recovery; reduction of BLI signal ([3]; 20 or 30 mg/kg IP in saline, 4 h after administration): modest reduction; acute toxicity over 24 h [4]: no obvious acute toxicity; GI50 (DU-145 (prostate); average of n ≥ 3): 0.753 µM; GI50 (NCI-H460 (lung); average of n ≥ 3): 0.145 µM |
| COc1cc(C2=CCCCc3c2ccc(O)c3O)cc(OC)c1OC [Compound 70, 9-(3′,4′,5′-Trimethoxyphenyl)-6,7-dihydro-5H-benzo[7]annulene-3,4-diol] | 0.346 | 1.53 | 0.691 |  |  |
| COc1ccc2c(c1)CCCC=C2c1ccc(OC)c(OC)c1OC [Compound 62, 3-Methoxy-9-(2′,3′,4′-trimethoxyphenyl)-6,7-dihydro-5H-benzo[7]annulene] | 0.0432 | 0.0562 | 0.12 | 69 ± 3% | % Inhibition of colchicine binding ± SD (tubulin; 1 μM inhibitor): 36 ± 5% |
| COc1ccc(/C=C\c2cc(OC)c(OC)c(OC)c2)cc1O [CA4, combretastatin A-4, reference compound] | 0.00455 | 0.00327 | 0.00223 |  | % Inhibition of colchicine binding ± SD (tubulin; 1 μM inhibitor): 84 ± 3% |
| Oc1ccc2c(c1O)CCCC=C2c1cc(C(F)(F)F)cc(C(F)(F)F)c1 [Compound 66, 9-(3′,5′-Bis(trifluoromethyl)phenyl)-6,7-dihydro-5H-benzo[7]annulene-3,4-diol] | 16.8 | 21.8 | 25 |  |  |
| COc1ccc2c(c1O)CCCC=C2c1cc(C(F)(F)F)cc(C(F)(F)F)c1 [Compound 65, 9-(3′,5′-Bis(trifluoromethyl)phenyl)-3-methoxy-6,7-dihydro-5H-benzo[7]annulen-4-ol] | 4.81 | 4.92 | 4.39 | 8.5 ± 4% | % Inhibition of colchicine binding ± SD (tubulin; 50 μM inhibitor): 37 ± 5% |
| COc1ccc2c(c1O)CCCC=C2c1ccccc1 [Compound 64, 3-Methoxy-9-phenyl-6,7-dihydro-5H-benzo[7]annulen-4-ol] | 0.557 | 4.4 | 0.652 |  | GI50 [1]: < 1 µM |
